This note sets out measurements from ChEMBL document CHEMBL2417382, “Derivatives of grindelic acid: from a non-active natural diterpene to synthetic antitumor derivatives” (2013).

Molecules are shown by their SMILES. The source made the active and inactive calls. The calls are words filed in the database; no cut-off is given here.

What all share (format): functional
For test [1], the system named is T47D. In words: Antiproliferative activity against human T47D cells after 48 hrs by SRB assay. An outline of the steps: (§1)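 Cells grown in RPMI 1640 with 5% heat-inactivated FCS and 2 mM L-glutamine. Seeded per well at 20,000 (WiDr), 15,000 (T-47D) or 10,000 (HeLa, SW1573, HBL-100). Dosing started the day after plating, in triplicate at 1–100 µM, with 0.25% DMSO as the vehicle control. After 48 h, TCA fixation, SRB staining and OD at 492 nm. Percentage growth calculated against untreated cells from OD at T0 and end, using NCI formulas.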
(In general: The SRB assay estimates cell density from bound dye.)

In test [2] the test system is WiDr. In words: Antiproliferative activity against human WiDr cells after 48 hrs by SRB assay. An outline of the steps: as §1
Test [3] relates to HBL-100. In words: Antiproliferative activity against human HBL100 cells after 48 hrs by SRB assay. The settings on record: HBL-100, 48 h. An outline of the steps:
as §1

For test [4], the system named is HeLa. Nature of the test: Antiproliferative activity against human HeLa cells after 48 hrs by SRB assay. An outline of the steps: as §1
For test [5], the system named is SW1573. Nature of the test: Antiproliferative activity against human SW1573 cells after 48 hrs by SRB assay. The following applies: SW1573, 48 h. An outline of the steps: as §1

On to `CC1=CC[C@H]2C(C)(C)CCC[C@]2(C)[C@@]12CC[C@@](C)(CCn1cc(C[C@]3(C)CC[C@@]4(O3)C(C)=CC[C@H]3C(C)(C)CCC[C@@]34C)nn1)O2`, for which the 50% growth inhibitory concentration (GI50) in test [1] was found to be 17 µM; in test [3] it was 9.3 µM; in test [4], 17 µM; in test [5], 11 µM. Also, in test [2], the GI50 result was “inactive”.

A word on the GI50: it is the concentration giving 50% growth inhibition.
